Measurements published in paper PMC11047177 (ESMO Open, 2024).
“Also recorded” adds a separate entry of the source.

Test: Phase I study NCT03854227: DLTs and adverse events
Type: in vivo, human
Summary of the method: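 Open-label, multicentre first-in-human trial in adults (ECOG 0–1) with advanced or metastatic tumours. Oral test compound, q.d. or b.i.d., on an empty stomach in continuous 28-day cycles. Part 1 started at 0.5 mg q.d., with escalation guided by a two-parameter Bayesian logistic regression model on cycle 1 DLTs. Part 2 ran at 6 mg q.d. AEs were graded by CTCAE 5.0 and summarised descriptively by dose level.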

Cc1ncnc2c1ccn2[C@@H]1C[C@H](Oc2cc(C(F)F)c(F)c3c2CNCC3)[C@@H](O)[C@H]1O [PF-06939999]
Grade ≥3 TRAE thrombocytopenia/platelet count decreased (overall (part 1 + part 2), N=54): 22%
TRAE dysgeusia, any grade (part 1 + part 2, N=54): 22%
TRAE fatigue, any grade (part 1 + part 2, N=54): 28%
TRAE nausea, any grade (part 1 + part 2, N=54): 32%
TRAE thrombocytopenia, any grade (part 1 + part 2, N=54): 41%
DLT (part 1, 0.5 mg b.i.d., N=1): 0 n (%)
Grade ≥3 TRAE Anemia (part 1, 0.5 mg b.i.d., N=1): 0 n (%)
Grade ≥3 TRAE Fatigue (part 1, 0.5 mg b.i.d., N=1): 0 n (%)
Grade ≥3 TRAE Lymphocyte count decreased (part 1, 0.5 mg b.i.d., N=1): 0 n (%)
Grade ≥3 TRAE Muscular weakness (part 1, 0.5 mg b.i.d., N=1): 0 n (%)
Grade ≥3 TRAE Neutropenia (part 1, 0.5 mg b.i.d., N=1): 0 n (%)
Grade ≥3 TRAE Thrombocytopenia (part 1, 0.5 mg b.i.d., N=1): 0 n (%)
DLT (part 1, 0.5 mg q.d., N=1): 0 n (%)
Grade ≥3 TRAE Anemia (part 1, 0.5 mg q.d., N=1): 0 n (%)
Grade ≥3 TRAE Fatigue (part 1, 0.5 mg q.d., N=1): 0 n (%)
Grade ≥3 TRAE Lymphocyte count decreased (part 1, 0.5 mg q.d., N=1): 0 n (%)
Grade ≥3 TRAE Muscular weakness (part 1, 0.5 mg q.d., N=1): 0 n (%)
Grade ≥3 TRAE Neutropenia (part 1, 0.5 mg q.d., N=1): 0 n (%)
Grade ≥3 TRAE Thrombocytopenia (part 1, 0.5 mg q.d., N=1): 0 n (%)
DLT (part 1, 1 mg b.i.d., N=2): 0 n (%)
Grade ≥3 TRAE Anemia (part 1, 1 mg b.i.d., N=2): 1 (50) n (%)
Grade ≥3 TRAE Fatigue (part 1, 1 mg b.i.d., N=2): 0 n (%)
Grade ≥3 TRAE Lymphocyte count decreased (part 1, 1 mg b.i.d., N=2): 0 n (%)
Grade ≥3 TRAE Muscular weakness (part 1, 1 mg b.i.d., N=2): 0 n (%)
Grade ≥3 TRAE Neutropenia (part 1, 1 mg b.i.d., N=2): 0 n (%)
Grade ≥3 TRAE Thrombocytopenia (part 1, 1 mg b.i.d., N=2): 0 n (%)
DLT (part 1, 2 mg b.i.d., N=2): 0 n (%)
Grade ≥3 TRAE Anemia (part 1, 2 mg b.i.d., N=3): 0 n (%)
Grade ≥3 TRAE Fatigue (part 1, 2 mg b.i.d., N=3): 0 n (%)
Grade ≥3 TRAE Lymphocyte count decreased (part 1, 2 mg b.i.d., N=3): 0 n (%)
Grade ≥3 TRAE Muscular weakness (part 1, 2 mg b.i.d., N=3): 0 n (%)
Grade ≥3 TRAE Neutropenia (part 1, 2 mg b.i.d., N=3): 0 n (%)
Grade ≥3 TRAE Thrombocytopenia (part 1, 2 mg b.i.d., N=3): 1 (33) n (%)
DLT (part 1, 4 mg b.i.d., N=3): 0 n (%)
Grade ≥3 TRAE Anemia (part 1, 4 mg b.i.d., N=3): 1 (33) n (%)
Grade ≥3 TRAE Fatigue (part 1, 4 mg b.i.d., N=3): 1 (33) n (%)
Grade ≥3 TRAE Lymphocyte count decreased (part 1, 4 mg b.i.d., N=3): 0 n (%)
Grade ≥3 TRAE Muscular weakness (part 1, 4 mg b.i.d., N=3): 0 n (%)
Grade ≥3 TRAE Neutropenia (part 1, 4 mg b.i.d., N=3): 0 n (%)
Grade ≥3 TRAE Thrombocytopenia (part 1, 4 mg b.i.d., N=3): 1 (33) n (%)
DLT (part 1, 4 mg q.d., N=4): 0 n (%)
Grade ≥3 TRAE Anemia (part 1, 4 mg q.d., N=5): 2 (40) n (%)
Grade ≥3 TRAE Fatigue (part 1, 4 mg q.d., N=5): 0 n (%)
Grade ≥3 TRAE Lymphocyte count decreased (part 1, 4 mg q.d., N=5): 0 n (%)
Grade ≥3 TRAE Muscular weakness (part 1, 4 mg q.d., N=5): 1 (20) n (%)
Grade ≥3 TRAE Neutropenia (part 1, 4 mg q.d., N=5): 0 n (%)
Grade ≥3 TRAE Thrombocytopenia (part 1, 4 mg q.d., N=5): 0 n (%)
DLT thrombocytopenia, number of patients (part 1, 6 mg b.i.d.): 2 n
DLT (part 1, 6 mg b.i.d., N=2): 2 (100) n (%)
Grade ≥3 TRAE Anemia (part 1, 6 mg b.i.d., N=4): 1 (25) n (%)
Grade ≥3 TRAE Fatigue (part 1, 6 mg b.i.d., N=4): 0 n (%)
Grade ≥3 TRAE Lymphocyte count decreased (part 1, 6 mg b.i.d., N=4): 0 n (%)
Grade ≥3 TRAE Muscular weakness (part 1, 6 mg b.i.d., N=4): 0 n (%)
Grade ≥3 TRAE Neutropenia (part 1, 6 mg b.i.d., N=4): 0 n (%)
Grade ≥3 TRAE Thrombocytopenia (part 1, 6 mg b.i.d., N=4): 2 (50) n (%)
DLT (grade 3) neutropenia, number of patients (part 1, 6 mg q.d.): 1 n
DLT (part 1, 6 mg q.d., N=6): 1 (17) n (%)
Grade ≥3 TRAE Anemia (part 1, 6 mg q.d., N=6): 2 (33) n (%)
Grade ≥3 TRAE Fatigue (part 1, 6 mg q.d., N=6): 1 (17) n (%)
Grade ≥3 TRAE Lymphocyte count decreased (part 1, 6 mg q.d., N=6): 0 n (%)
Grade ≥3 TRAE Muscular weakness (part 1, 6 mg q.d., N=6): 0 n (%)
Grade ≥3 TRAE Neutropenia (part 1, 6 mg q.d., N=6): 1 (17) n (%)
Grade ≥3 TRAE Thrombocytopenia (part 1, 6 mg q.d., N=6): 0 n (%)
DLT (grade 3) anemia, number of patients (part 1, 8 mg q.d.): 1 n
DLT (part 1, 8 mg q.d., N=3): 1 (33) n (%)
Grade ≥3 TRAE Anemia (part 1, 8 mg q.d., N=3): 1 (33) n (%)
Grade ≥3 TRAE Fatigue (part 1, 8 mg q.d., N=3): 0 n (%)
Grade ≥3 TRAE Lymphocyte count decreased (part 1, 8 mg q.d., N=3): 1 (33) n (%)
Grade ≥3 TRAE Muscular weakness (part 1, 8 mg q.d., N=3): 0 n (%)
Grade ≥3 TRAE Neutropenia (part 1, 8 mg q.d., N=3): 0 n (%)
Grade ≥3 TRAE Thrombocytopenia (part 1, 8 mg q.d., N=3): 2 (67) n (%)
Patients reporting DLTs (part 1, 4 of 24 DLT-assessable patients): 17%
DLT grade 3 thrombocytopenia, number of patients (part 1, 6-mg b.i.d. cohort): 1 n
DLT grade 4 thrombocytopenia, number of patients (part 1, 6-mg b.i.d. cohort): 1 n
DLT (part 1, Total, N=24): 4 (17) n (%)
Grade ≥3 TRAE Fatigue (part 1, Total, N=28): 2 (7) n (%)
Grade ≥3 TRAE Lymphocyte count decreased (part 1, Total, N=28): 1 (4) n (%)
Grade ≥3 TRAE Muscular weakness (part 1, Total, N=28): 1 (4) n (%)
Grade ≥3 TRAE Neutropenia (part 1, Total, N=28): 1 (4) n (%)
Grade ≥3 TRAE Thrombocytopenia (part 1, Total, N=28): 6 (21) n (%)
Maximum tolerated dose (MTD) (part 1 dose escalation, 0.5 mg q.d. to 6 mg b.i.d.): No MTD was determined; also recorded: MTD was not identified
Dose reduction due to thrombocytopenia, patients (part 2, 6 mg q.d., 4 patients): 15%
Dose reduction due to anemia, patients (part 2, 6 mg q.d., 5 patients): 19%
Patients with ≥1 dose reduction due to AEs (part 2, 6 mg q.d., eight patients): 31%
